Experimental data collected from several papers.
Compare with care: the assays were run in different laboratories.
Target: Phosphatidylinositol 3-kinase C2 domain-containing subunit gamma (PIK3C2G, Homo sapiens, UniProt O75747)
Residues used in one study (O75747 1-1486): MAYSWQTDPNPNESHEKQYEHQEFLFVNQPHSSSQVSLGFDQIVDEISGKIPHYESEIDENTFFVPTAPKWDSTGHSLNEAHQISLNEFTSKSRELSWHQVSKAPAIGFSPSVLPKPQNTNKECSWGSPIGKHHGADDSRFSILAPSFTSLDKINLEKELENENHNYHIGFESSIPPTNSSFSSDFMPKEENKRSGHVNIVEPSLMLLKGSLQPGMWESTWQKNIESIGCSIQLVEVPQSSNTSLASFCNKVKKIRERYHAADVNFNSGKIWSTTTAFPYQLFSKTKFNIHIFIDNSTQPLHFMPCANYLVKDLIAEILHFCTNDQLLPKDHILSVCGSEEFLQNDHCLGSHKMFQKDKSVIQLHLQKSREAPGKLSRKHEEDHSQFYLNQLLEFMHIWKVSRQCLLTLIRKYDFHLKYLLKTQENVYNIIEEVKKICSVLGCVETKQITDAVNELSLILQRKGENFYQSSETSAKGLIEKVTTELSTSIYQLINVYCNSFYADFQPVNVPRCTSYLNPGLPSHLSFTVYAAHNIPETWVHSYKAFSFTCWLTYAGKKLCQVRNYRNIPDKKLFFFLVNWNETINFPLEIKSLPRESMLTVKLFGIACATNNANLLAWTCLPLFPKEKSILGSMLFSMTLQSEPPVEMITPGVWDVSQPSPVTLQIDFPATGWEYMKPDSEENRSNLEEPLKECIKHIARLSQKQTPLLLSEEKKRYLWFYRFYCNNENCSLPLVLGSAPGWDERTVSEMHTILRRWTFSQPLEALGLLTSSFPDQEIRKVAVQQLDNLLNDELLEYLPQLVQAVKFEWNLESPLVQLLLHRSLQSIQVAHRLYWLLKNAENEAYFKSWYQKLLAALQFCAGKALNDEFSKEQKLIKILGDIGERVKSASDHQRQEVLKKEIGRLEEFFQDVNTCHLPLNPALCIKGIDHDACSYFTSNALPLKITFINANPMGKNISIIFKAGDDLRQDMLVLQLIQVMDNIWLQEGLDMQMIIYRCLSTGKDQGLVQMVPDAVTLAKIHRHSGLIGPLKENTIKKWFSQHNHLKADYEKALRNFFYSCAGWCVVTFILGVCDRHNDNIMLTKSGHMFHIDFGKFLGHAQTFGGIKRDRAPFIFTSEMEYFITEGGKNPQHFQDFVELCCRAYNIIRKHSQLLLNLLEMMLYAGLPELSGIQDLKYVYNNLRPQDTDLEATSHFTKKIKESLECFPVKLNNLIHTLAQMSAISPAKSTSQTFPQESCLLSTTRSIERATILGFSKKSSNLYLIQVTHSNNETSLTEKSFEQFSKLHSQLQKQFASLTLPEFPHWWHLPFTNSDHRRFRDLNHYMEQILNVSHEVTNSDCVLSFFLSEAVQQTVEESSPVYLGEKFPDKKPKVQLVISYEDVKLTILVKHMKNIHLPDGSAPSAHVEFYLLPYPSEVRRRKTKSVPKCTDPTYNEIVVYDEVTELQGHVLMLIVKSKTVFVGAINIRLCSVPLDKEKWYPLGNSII

Structure (SMILES)	read-out	method	concentration	remaining binding [%]
O=C(NCCCN1CCOCC1)c1ccc(Nc2ncc(Cl)c(-c3ccc(Cl)s3)n2)cc1	binding	competition with immobilised ligand	1 µM	100
C=CC(=O)N1CCC(C(=O)NCC(=O)N2CCN(c3nc(-c4cnc(N)nc4C(F)F)nc(N4CCOCC4)n3)CC2)CC1	binding	competition with immobilised ligand	1 µM	16
CCCOc1ccc([C@@H]2[C@@H](C(=O)O)[C@H](c3ccc4c(c3)OCO4)CN2CC(=O)Nc2c(CC)cccc2CC)cc1	cell-free assay	competition with immobilised ligand	1 µM	78
F[C@@H]1CCN(c2nccc(-c3cnn4ncccc34)n2)C1	binding		1 µM	82
CCN1CCN(Cc2ccc(C(=O)Nc3ccc(C)c(Oc4ccc5c(c4)CC(=O)N5)c3)cc2C(F)(F)F)CC1	binding	competition with immobilised ligand	1 µM	100
COc1cnc(Nc2cccc(S(N)(=O)=O)c2)nc1N1CCN(c2ccccc2)CC1	binding	competition with immobilised ligand	1 µM	79
O=C(NCCCN1CCOCC1)c1ccc(Nc2nccc(-c3cc4ccccc4s3)n2)cc1	binding	competition with immobilised ligand	1 µM	68
CNCc1ccccc1-c1csc([C@@H](C)Nc2nc(C)nc3cc(OC)c(OC)cc23)c1	cell-free assay	competition with immobilised ligand	1 µM	59
Cc1cnc(Nc2ccc(C(=O)N3CCC(N4CCCC4)CC3)cc2)nc1-c1cc2ccccc2s1	binding	competition with immobilised ligand	1 µM	90
CC1=C(C#N)C(c2ccc3c(c2)c(NC(=O)c2ccccc2C)nn3C)C(C#N)=C(C)N1	cell-free assay	competition with immobilised ligand	1 µM	61
C[C@@H](c1ccc(-n2cnc3c(N)ncnc32)cc1)N1CCc2nn(C)c(Cc3ccccc3)c2C1=O	binding	competition with immobilised ligand	0.1 µM	92
N[C@H]1CCN(c2nccc(-c3cnn4ncccc34)n2)C1	binding		1 µM	100
Cc1nc(C2CCN(C(=O)c3ccc(OC(F)(F)F)cc3N)CC2)c2ncc(N3CCN(C)CC3)cc2n1	cell-free assay	competition with immobilised ligand	1 µM	100
FC(F)(F)Oc1cccc(-c2cnc3ccc(-c4ccncc4)nn23)c1	cell-free assay	competition with immobilised ligand	5 µM	34
CN(C)c1ncc(F)c(-c2cnn3ncccc23)n1	binding		1 µM	56
O=C(NCC1CCOCC1)c1n[nH]cc1NC(=O)c1c(F)cccc1F	binding	competition with immobilised ligand	1 µM	100
CNC(=O)c1ccc(Nc2ncc(C(F)(F)F)c(NCc3nccnc3N(C)S(C)(=O)=O)n2)cc1	cell-free assay	competition with immobilised ligand	0.1 µM	92
CN(CCCC(F)(F)F)c1nccc(-c2cnn3ncccc23)n1	binding		1 µM	100
N#CC1(c2ccccn2)CCN(Cc2cc(C(=O)N3CCCC3)c(=O)n3ccccc23)CC1	cell-free assay	competition with immobilised ligand	1 µM	73
CN(C)c1nccc(-c2cnc3ncccn23)n1	binding		1 µM	51
c1cncc(-c2cccc(Nc3nccc(NC4CCCCC4)n3)c2)c1	binding	competition with immobilised ligand	10 µM	51
